Screens: PubChem BioAssay, Johns Hopkins Ion Channel Center
Compounds with a hit are over-represented: about 4.1% of the library has one in this group of screens.
RGS4 inh: human RGS4 inhibition; B-score at 10 µM; HEK293 M3R/RGS4 inducible, Fluo-4 calcium flux; active compounds read high; triggered by carbachol at its EC20; 310,000 compounds, 0.45% hits;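 active means B-score, a plate-corrected calcium signal, over three deviations above library mean, with baseline fluorescence within five deviations of library mean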;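 further: RGS4 expression induced by doxycycline in cells with stable M3 receptor; B-score is computed from the integrated fluorescence ratio over baseline after carbachol; higher B-score means a larger calcium signal and so more RGS4 inhibition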
MrgX1 ag: agonists of human MrgX1 receptor; Q96LB2; B-score at 10 µM; 310,000 compounds, 0.44% hits; MrgX1-HEK293 cells, Fluo-4 calcium fluorescence, agonist mode; active compounds read high;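 active means calcium response B-score plate-corrected fluorescence ratio at least 3 library SD, with starting fluorescence B-score inside 5 SD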
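System: HEK293 cells stably expressing human MrgX1 receptor; Dosing: test compound in the initial addition of three; Schedule: overnight plating, then 30 min 37 °C plus 30 min room-temperature dye loading; Detection: kinetic calcium dye fluorescence, Fluo-4 NW; Controls: per-plate positive and negative controls for Z′ factor.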
RGS4 act: potentiators or activators of RGS4; HEK293 M3R/inducible RGS4, carbachol calcium flux Fluo4; active compounds read low; B-score at 10 µM; 310,000 compounds, 0.92% hits; AID 463111;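 active means B-score of the integrated calcium signal more than 4 SD below the library mean, with starting fluorescence not abnormally high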;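 further: negative B-score means reduced calcium response which marks RGS4 activation or potentiation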
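Material: Inducible-RGS4 HEK293 cells carrying M3 receptor; also added: carbachol at ECmax as muscarinic agonist stimulus; incubation: compound preincubation 20 min at room temperature before agonist; signal: Fluo4-AM (2 µM) calcium-flux fluorescence, kinetic read; measure: integrated calcium ratio converted to B score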
MrgX1 antag: blocks BAM8-22 activation of human MrgX1 receptor | B-score at 10 µM | Q96LB2 | AID 588676 | 310,000 compounds, 1.3% hits | MRGX1-HEK293 calcium flux, Fluo-4, BAM8-22 antagonism; active compounds read low;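 active means calcium-response B-score plate-corrected more than 3 library SD below zero, starting fluorescence within 5 deviations, no agonist response on first addition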;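 further: peak minus trough fluorescence over baseline after final BAM8-22 challenge near maximal dose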
MrgX1 PAM: human MrgX1 positive allosteric modulation, primary screen. B-score at 10 µM. 310,000 compounds, 0.63% hits. MrgX1-HEK293, Fluo-4 calcium flux, FDSS; active compounds read high. Q96LB2;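 active means plate-corrected calcium response at least 3 library SD above typical, normal starting fluorescence, not activating the receptor alone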;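 further: compound read alongside a low EC10 to EC30 dose of BAM8-22 agonist; peak minus trough fluorescence over baseline measured at the second addition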
Kir21 inh: Kir2.1 (mouse) channel inhibition. P35561. HEK293-Kir2.1, FluxOR thallium flux fluorescence; active compounds read low. B-score at 10 µM. 310,000 compounds, 0.85% hits;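 active means fluorescence ratio B-score at or below minus 3 SD of library scores, with starting-brightness B-score within 2 SD, cut at about -4.2 in these data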;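 further: channel flux triggered by added potassium and thallium sulfate stimulus; B-score of peak minus minimum fluorescence over baseline after thallium stimulus; more negative B-score means stronger Kir2.1 block with less thallium influx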
Target sequence (P35561 whole entry, looked up): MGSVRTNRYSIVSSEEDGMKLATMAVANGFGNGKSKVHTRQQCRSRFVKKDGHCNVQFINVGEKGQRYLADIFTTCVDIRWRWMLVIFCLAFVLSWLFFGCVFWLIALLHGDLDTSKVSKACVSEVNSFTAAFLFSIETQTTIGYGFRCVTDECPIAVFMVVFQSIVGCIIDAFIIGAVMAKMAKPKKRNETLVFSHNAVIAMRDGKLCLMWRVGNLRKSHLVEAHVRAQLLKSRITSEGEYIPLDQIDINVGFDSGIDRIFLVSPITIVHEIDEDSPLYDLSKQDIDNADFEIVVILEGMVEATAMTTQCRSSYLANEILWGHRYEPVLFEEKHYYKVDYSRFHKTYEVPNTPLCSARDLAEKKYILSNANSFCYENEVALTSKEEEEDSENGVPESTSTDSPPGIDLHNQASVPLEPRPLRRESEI
RGS4 block valid: RGS4 inhibitor validation; 1,700 compounds, 65% hits; AID 492999; shares compounds with RGS4 inh; calcium response, % at 10 µM; HEK293 M3R/RGS4, carbachol calcium Fluo-4 fluorescence; carbachol added at its EC20; 0 = buffer wells, 100 = carbachol control;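 active means duplicate-averaged calcium response above the buffer-only control mean plus 5 SD of those controls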;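 further: integrated fluorescence ratio F max minus min over baseline F0; higher response in RGS4-induced cells means RGS4 inhibition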
M3R Ca ctr: counter-screen for RGS4 inhibitors: effect in non-induced cells; HEK293 M3R non-induced, carbachol calcium Fluo-4; submaximal (EC20) carbachol stimulus; buffer wells 0%, carbachol control wells 100%; activity (percent), % at 10 µM; 1,900 compounds, 20% hits; shares compounds with RGS4 inh; AID 493000; call rule not given here;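 further: RGS4 induction absent so cells express M3R without RGS4; higher means more calcium signal and flags a non-specific hit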
M3R basal Ca ctr: signal in non-induced cells without carbachol, RGS4 inhibitor counter-screen. 1,900 compounds, 22% hits. shares compounds with RGS4 inh. AID 493001. HEK293 M3R/RGS4 non-induced, Fluo-4 calcium, no carbachol; normalised: buffer wells 0%, carbachol wells 100%. calcium response (agonist-mode artifact), % at 10 µM;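 active means duplicate-averaged calcium rise in uninduced cells above buffer wells' mean plus 5 SD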
* hit, by the source's call.

Results for O=C(CCl)N(c1ccccc1)c1ccccc1 ?
RGS4 inh: inactive; RGS4 act: inactive; Kir21 inh: -1.2

What do the screens show for `CC(=O)c1c[nH]c(C(=O)NCc2ccccc2Cl)c1`?
RGS4 inh: 5.2*; MrgX1 ag: inactive; RGS4 act: inactive; MrgX1 antag: inactive; MrgX1 PAM: inactive; Kir21 inh: -0.74; RGS4 block valid: inactive; M3R Ca ctr: inactive; M3R basal Ca ctr: inactive

What do the screens show for `COc1ccc(C(C[N+](=O)[O-])c2c(C)[nH]n(-c3ccccc3)c2=O)cc1` (centres undefined)?
RGS4 inh: 28*; MrgX1 ag: 40*; RGS4 act: inactive; MrgX1 antag: inactive; MrgX1 PAM: inactive; Kir21 inh: -8.7*; RGS4 block valid: 54%*; M3R Ca ctr: 84%*; M3R basal Ca ctr: 21%*

How did CC(C)/C=C1\CC/C(=C\c2cccnc2)C1=O do in these assays?
RGS4 inh: inactive; MrgX1 ag: inactive; RGS4 act: inactive; MrgX1 antag: inactive; MrgX1 PAM: inactive; Kir21 inh: 1.4; M3R Ca ctr: inactive; M3R basal Ca ctr: inactive

Results for Cc1ccc(C(=O)C2C(c3ccc(-c4ccccc4[N+](=O)[O-])o3)NC(=O)NC2(O)C(F)(F)F)cc1 (centres undefined) ?
RGS4 inh: inactive; MrgX1 ag: inactive; RGS4 act: inactive; MrgX1 antag: inactive; MrgX1 PAM: inactive; Kir21 inh: 0.01; M3R Ca ctr: inactive; M3R basal Ca ctr: inactive

How did C=CCn1c(-c2csc(-c3ccc(OC)c(OC)c3)n2)n[nH]c1=S do in these assays?
RGS4 inh: inactive; MrgX1 ag: inactive; RGS4 act: inactive; MrgX1 antag: inactive; MrgX1 PAM: inactive; Kir21 inh: 0.39

How did CCNc1nc(N2CCCC2)nc(N2CCCC2)n1 do in these assays?
RGS4 inh: inactive; MrgX1 ag: inactive; RGS4 act: inactive; MrgX1 antag: inactive; MrgX1 PAM: inactive; Kir21 inh: 0.49

What do the screens show for `CC1CCN(C(=O)c2ccc(NC(=O)CC3SC(N4CCCC4)=NC3=O)cc2)CC1` (centres undefined)?
RGS4 inh: inactive; MrgX1 ag: inactive; RGS4 act: inactive; MrgX1 antag: inactive; MrgX1 PAM: inactive; Kir21 inh: -0.03

How did Cc1ccc(S(=O)(=O)/N=C2/NC(=O)/C(=C/c3ccccc3)S2)cc1 do in these assays?
RGS4 inh: inactive; MrgX1 ag: inactive; RGS4 act: inactive; MrgX1 antag: inactive; MrgX1 PAM: inactive; Kir21 inh: -0.16; RGS4 block valid: inactive; M3R Ca ctr: inactive; M3R basal Ca ctr: inactive

How did N#CC1=C2N=C(N)c3ccccc3N2C2=C(C(=O)CCC2)C1c1ccc(Cl)cc1 (centres undefined) do in these assays?
RGS4 inh: 7.5*; MrgX1 ag: inactive; RGS4 act: inactive; MrgX1 antag: inactive; MrgX1 PAM: inactive; Kir21 inh: -0.66; RGS4 block valid: 20%*; M3R Ca ctr: 28%*; M3R basal Ca ctr: 24%*

How did COc1ccc2cc(-c3cc(C(=O)OCC(=O)Nc4c(C)n(C)n(-c5ccccc5)c4=O)c4ccccc4n3)ccc2c1 do in these assays?
RGS4 inh: inactive; RGS4 act: inactive; Kir21 inh: 0.5

How did CCOC(=O)C1=C(C)N=C2SCCC(=O)N2C1c1cccs1 (centres undefined) do in these assays?
RGS4 inh: inactive; MrgX1 ag: inactive; RGS4 act: inactive; MrgX1 antag: inactive; MrgX1 PAM: inactive; Kir21 inh: -0.05
